Several values for one entry are separate records, joined by “and”; a condition that tells them apart may be missing. Equal entries are not always repeated.
Legend:
[1] = system: motor coordination on rotating rod; experiment: Neurotoxicity / minimal motor impairment, rotating rod; type: in vivo; conditions: rod observed 5 min, mean ± SEM, 10 mice
In short: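 White albino mice of either sex, 8–10 weeks, 25–35 g, were trained on a rotating rod (2.5 cm diameter, 25 cm high). After i.p. dosing (10, 30 or 50 mg/kg), motor coordination was scored over 5 min at 30 min and 4 h. Neurotoxicity meant failure to stay on the rod for 1 min. 10 mice per group; mean ± SEM.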

MCF-7 cell line = experiment: MTT cytotoxicity assay in MCF-7 cells; type: cell-based, human; conditions: for % inhibition/stimulation: conc. 30 μM
In short: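 MCF-7 cells grown in Eagle's MEM with 10% FBS, 1% penicillin/streptomycin, 0.1 mM non-essential amino acids, 10 μg/mL insulin and 1 mM sodium pyruvate at 37 °C, 5% CO2. Trypsin/EDTA-harvested cells were seeded at 6 × 10^4 cells/mL and incubated overnight. Test compound (1–30 μM, or a fixed 30 μM screen against doxorubicin) was applied for 48 h. MTT 0.5 mg/mL for 4 h, DMSO, A570; % inhibition and IC50.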

PTZ-induced convulsions = PTZ-induced convulsions in mice; type: in vivo; conditions: for average duration of seizure / latency time / seizure score / mortality: 5 mg/kg i.p., PTZ 70 mg/kg i.p., n = 10; for average duration of seizure / latency time / seizure score: mean ± SEM; for enhancement of latency time of PTZ-induced seizures compared with the standard LTG drug: vs LTG
In short: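 Overnight-fasted albino mice (n = 10 per group) received test compound at 5 mg/kg i.p., suspended in carboxymethylcellulose and sonicated. Controls were vehicle, PTZ alone and lamotrigine (dose-finding at 1–5 mg/kg). Clonic seizures were induced with PTZ 70 mg/kg i.p. Recorded: latency, convulsion duration, number of convulsions, protection, and a 0–6 seizure score (6 = death). Mean ± SEM; one-way ANOVA with Dunnett's test versus the PTZ group.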

## 2,2′-{[6-(2,3-Dichlorophenyl)-1,2,4-Triazine-3,5-Diyl]bis[azanylylidene(E)methanylylidene]}diphenol Zinc Chloride Coordinate Complex [4b]
[1]; dose 10 mg/kg i.p.
  time on Rod: 105.0 ± 98.5 s
[1]; dose 30 mg/kg i.p.
  time on Rod: 80.6 ± 78.6 s
[1]; dose 50 mg/kg i.p.
  time on Rod: 54.26 ± 42.3 s
MCF-7 cell line; MCF-7, 1–30 μM, 48 h, MTT
  IC50 ± SD: inactive
MCF-7 cell line; 48 h, MTT
  % inhibition/stimulation: 0.00%
PTZ-induced convulsions
  average duration of seizure: 81.5 ± 2.1 s
  latency time: 240.0 ± 10.3 s
  seizure score: 10.0 ± 6.5 counts
  mortality: 0.0 counts
PTZ-induced convulsions; 5 mg/kg
  enhancement of latency time of PTZ-induced seizures compared with the standard LTG drug: 13%

## 2,2′-{[6-(2,3-Dichlorophenyl)-1,2,4-triazine-3,5-diyl]bis[azanylylidene(E)methanylylidene]}diphenol Copper Acetate Coordinate Complex [5b]
[1]; dose 10 mg/kg i.p.
  time on Rod: 116.7 ± 94.3 s
[1]; dose 30 mg/kg i.p.
  time on Rod: 100.0 ± 86.3 s
[1]; dose 50 mg/kg i.p.
  time on Rod: 75.83 ± 54.3 s
MCF-7 cell line; MCF-7, 1–30 μM, 48 h, MTT
  IC50 ± SD: inactive
MCF-7 cell line; 48 h, MTT
  % inhibition/stimulation: 0.00%
PTZ-induced convulsions
  average duration of seizure: 97.5 ± 28.3 s
  latency time: 250.0 ± 88.3 s
  seizure score: 11.0 ± 2.4 counts
  mortality: 1 counts
PTZ-induced convulsions; 5 mg/kg
  enhancement of latency time of PTZ-induced seizures compared with the standard LTG drug: 18%
PTZ-induced convulsions; dose of 5 mg/kg
  protection against PTZ-induced convulsions: 90%

## 2,2′-{[6-(2,3-Dichlorophenyl)-1,2,4-triazine-3,5-diyl]bis[azanylylidene(E)methanylylidene]}diphenol Dibutyl Tin Dichloride Coordinate Complex [7b]
[1]; dose 10 mg/kg i.p.
  time on Rod: 80.0 ± 27.6 s
[1]; dose 30 mg/kg i.p.
  time on Rod: 68.9 ± 25.7 s
[1]; dose 50 mg/kg i.p.
  time on Rod: 45.64 ± 19.3 s
MCF-7 cell line; MCF-7, 1–30 μM, 48 h, MTT
  IC50 ± SD: inactive
MCF-7 cell line; 48 h, MTT
  % inhibition/stimulation: 0.00%
PTZ-induced convulsions
  average duration of seizure: 99 ± 7.1 s
  latency time: 190.0 ± 70.1 s
  seizure score: 12.0 ± 1.5 counts
  mortality: 0.0 counts

## 2,2′-{[6-(2,3-Dichlorophenyl)-1,2,4-triazine-3,5-diyl]bis[azanylylidene(E)methanylylidene]}diphenol Silver Nitrate Coordinate Complex [6b]
[1]; dose 10 mg/kg i.p.
  time on Rod: 153.3 ± 92.7 s
[1]; dose 30 mg/kg i.p.
  time on Rod: 146.3 ± 90.9 s
[1]; dose 50 mg/kg i.p.
  time on Rod: 130.0 ± 91.7 s
MCF-7 cell line; 48 h, MTT
  % inhibition/stimulation: 101.2%
MCF-7 cell line; read-out: IC50 ± SD, MCF-7, 1–30 μM, 48 h, MTT
  IC50: 11.9 ± 0.27 µM
PTZ-induced convulsions
  average duration of seizure: 95 ± 10.5 s
  latency time: 330.0 ± 67.8 s
  seizure score: 12.0 ± 1.8 counts
  mortality: 0.0 counts
PTZ-induced convulsions; 5 mg/kg
  enhancement of latency time of PTZ-induced seizures compared with the standard LTG drug: 56%

## 4-{[(3-{(E)-[(4-Hydroxy-3-methoxyphenyl)methylidene]amino}-6-(2,3-dichlorophenyl)-1,2,4-triazin-5-yl)imino]methyl}-2-methoxyphenol Copper Acetate Coordinate Complex [5c]
[1]; dose 10 mg/kg i.p.
  time on Rod: 121.7 ± 98.3 s
[1]; dose 30 mg/kg i.p.
  time on Rod: 90.0 ± 85.6 s
[1]; dose 50 mg/kg i.p.
  time on Rod: 75.64 ± 52.7 s
MCF-7 cell line; MCF-7, 1–30 μM, 48 h, MTT
  IC50 ± SD: inactive
MCF-7 cell line; 48 h, MTT
  % inhibition/stimulation: 0.00%
PTZ-induced convulsions
  average duration of seizure: 115 ± 10.0 s
  latency time: 230.0 ± 70.1 s
  seizure score: 10.0 ± 2.6 counts
  mortality: 0.0 counts
PTZ-induced convulsions; 5 mg/kg
  enhancement of latency time of PTZ-induced seizures compared with the standard LTG drug: 8%

## 4-{[(3-{(E)-[(4-Hydroxy-3-methoxyphenyl)methylidene]amino}-6-(2,3-dichlorophenyl)-1,2,4-triazin-5-yl)imino]methyl}-2-methoxyphenol Dibutyl Tin Dichloride Coordinate Complex [7c]
[1]; dose 10 mg/kg i.p.
  time on Rod: 190.0 ± 74.6 s
[1]; dose 30 mg/kg i.p.
  time on Rod: 167.4 ± 89.8 s
[1]; dose 50 mg/kg i.p., 50 mg/kg
  time on Rod: 140.5 ± 94.9 s and 140.5 ± 94.0 s
MCF-7 cell line; MCF-7, 1–30 μM, 48 h, MTT
  IC50 ± SD: inactive
MCF-7 cell line; 48 h, MTT
  % inhibition/stimulation: 0.00%
PTZ-induced convulsions
  average duration of seizure: 125 ± 15.3 s
  latency time: 160.0 ± 49.0 s
  seizure score: 11.0 ± 1.6 counts
  mortality: 0.0 counts

## Oc1ccccc1/C=N/c1nnc(-c2cccc(Cl)c2Cl)c(/N=C/c2ccccc2O)n1 [3b, 2,2′-{[6-(2,3-Dichlorophenyl)-1,2,4-triazine-3,5-diyl]bis[azanylylidene(E)methanylylidene]}diphenol]
[1]; dose 10 mg/kg i.p.
  time on Rod: 110.8 ± 98.6 s
[1]; dose 30 mg/kg i.p.
  time on Rod: 90.5 ± 82.3 s
[1]; dose 50 mg/kg i.p.
  time on Rod: 65.97 ± 54.9 s

## COc1cc(C=Nc2nc(/N=C/c3ccc(O)c(OC)c3)nnc2-c2cccc(Cl)c2Cl)ccc1O [3c, 4-{[(3-{(E)-[(4-Hydroxy-3-methoxyphenyl)methylidene]amino}-6-(2,3-dichlorophenyl)-1,2,4-triazin-5-yl)imino]methyl}-2-methoxyphenol]
[1]; dose 10 mg/kg i.p.
  time on Rod: 140.7 ± 92.4 s
[1]; dose 30 mg/kg i.p.
  time on Rod: 126.4 ± 88.0 s
[1]; dose 50 mg/kg i.p.
  time on Rod: 100.0 ± 82.3 s

## Nc1nnc(-c2cccc(Cl)c2Cl)c(N)n1 [LTG, 3,5-diamino-6-(2,3-dichlorophenyl)-1,2,4-triazine, reference compound]
[1]; dose 10 mg/kg i.p.
  time on Rod: 290.0 ± 16.7 s
[1]; dose 30 mg/kg i.p.
  time on Rod: 245.8 ± 15.4 s
[1]; dose 50 mg/kg i.p.
  time on Rod: 200.7 ± 13.7 s
PTZ-induced convulsions
  average duration of seizure: 90 ± 3.5 s
  latency time: ~212 s
  seizure score: 11.0 ± 2.3 counts
  mortality: 0.0 counts
PTZ-induced convulsions; listed as LTG control
  latency time: 211.7 ± 98.1 s
PTZ-induced convulsions; 5 mg/kg, vs PTZ negative control
  decrease in the time duration of convulsions as compared to PTZ (negative control): 42%
PTZ-induced convulsions; LTG monotherapy 5 mg/kg
  mice protected from clonic convulsions: 6%
PTZ-induced convulsions; monotherapy, doses 1-5 mg/kg tested against clonic convulsions
  highest nonprotective dose in the PTZ model: 5 mg/kg

## C1CCc2nnnn2CC1 [PTZ, pentylenetetrazole, reference compound]
[1]; dose 10 mg/kg i.p., 10 mg/kg
  time on Rod: 16.67 ± 8.165 s
[1]; dose 30 mg/kg i.p., 30 mg/kg
  time on Rod: 10.46 ± 1.654 s
[1]; dose 50 mg/kg i.p., 50 mg/kg
  time on Rod: 7.7 ± 2.4 s

## COc1cccc2c1C(=O)c1c(O)c3c(c(O)c1C2=O)C[C@@](O)(C(=O)CO)C[C@@H]3O[C@H]1C[C@H](N)[C@H](O)[C@H](C)O1 [doxorubicin (DOX), doxorubicin, reference compound]
MCF-7 cell line; Homo sapiens, MCF7, 48 h, read-out: % inhibition/stimulation
  inhibition at 30 µM: 101%

From PMC7992179 (ACS Omega, 2021)
